According to ChEMBL document CHEMBL4732030, “Aloe-emodin derived azoles as a new structural type of potential antibacterial agents: design, synthesis, and evaluation of the action on membrane, DNA, and MRSA DNA isomerase” (RSC Med Chem, 2021):
In brackets after ≈: the same amount, converted by molar mass. Activity calls are given as the source filed them. The rule behind the calls is not given here.

Tests used:
Escherichia coli [1] = test: Antibacterial activity against Escherichia coli assessed as inhibition of bacterial growth after 24 hrs by microbroth dilution method; type: functional
In short: (§1)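 Bacterial inoculum set to 1×10^5 CFU with sterile saline. Test agents and reference drugs, from DMSO stocks, diluted in Mueller-Hinton broth to 512, 256, 128, 64, 32, 16, 8, 4, 2, 1 and 0.5 µg/mL. Inoculated dilutions incubated 37 °C for 24 h.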

Pseudomonas aeruginosa [2] = test: Antibacterial activity against Pseudomonas aeruginosa ATCC 27853 assessed as inhibition of bacterial growth after 24 hrs by microbroth dilution method; type: functional; in short: as §1
Staphylococcus aureus [3] = test: Antibacterial activity against Staphylococcus aureus ATCC 25923 assessed as inhibition of bacterial growth after 24 hrs by microbroth dilution method; type: functional; in short: as §1
Staphylococcus aureus [4] = test: Antibacterial activity against Staphylococcus aureus ATCC 29213 assessed as inhibition of bacterial growth after 24 hrs by microbroth dilution method; type: functional
In short: (§2)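 Inoculum adjusted in sterile saline to 1×10^5 CFU. Compounds dissolved in DMSO as stock, then diluted in Mueller-Hinton broth as a two-fold series from 512 to 0.5 µg/mL (11 levels). Inoculated dilutions incubated at 37 °C for 24 h, and the MIC recorded.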

Staphylococcus aureus [5] = test: Antibacterial activity against Staphylococcus aureus assessed as inhibition of bacterial growth after 24 hrs by microbroth dilution method; type: functional; in short: as §1
Escherichia coli [6] = test: Antibacterial activity against Escherichia coli ATCC 25922 assessed as inhibition of bacterial growth after 24 hrs by microbroth dilution method; type: functional; in short: as §1
Klebsiella pneumoniae = test: Antibacterial activity against Klebsiella pneumoniae assessed as inhibition of bacterial growth after 24 hrs by microbroth dilution method; type: functional; in short: as §1
Staphylococcus aureus [7] = test: Antibacterial activity against methicillin resistant Staphylococcus aureus assessed as inhibition of bacterial growth after 24 hrs by microbroth dilution method; type: functional; in short: as §2
Acinetobacter baumannii = test: Antibacterial activity against Acinetobacter baumannii assessed as inhibition of bacterial growth after 24 hrs by microbroth dilution method; type: functional; in short: as §1
Enterococcus faecalis = test: Antibacterial activity against Enterococcus faecalis assessed as inhibition of bacterial growth after 24 hrs by microbroth dilution method; type: functional; in short: as §1
Pseudomonas aeruginosa [8] = test: Antibacterial activity against Pseudomonas aeruginosa assessed as inhibition of bacterial growth after 24 hrs by microbroth dilution method; type: functional; in short: as §1
Cell membrane [9] = test: Disruption of membrane integrity in methicillin-reisitant Staphylococcus aureus assessed as increase in fluorescence intensity at 12 times MIC measured within 50 mins by PI-staining based fluorescence analysis
In short: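 Overnight MRSA culture pelleted, washed and resuspended in 5 mM glucose/5 mM HEPES pH 7.4 (1:1). Compound at 12× MIC added to 2 mL suspension containing 10 µM propidium iodide. Fluorescence followed at ex 535/em 617 nm. Water-treated suspension served as control.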

[10] = Cytotoxicity against human LO2 cells assessed as cell viability at 12.5 uM after 72 hrs by CCK8 assay; type: cell-based, L02; details: read-out: Activity
In short: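 Normal human liver LO2 cells seeded at 3000/well and cultured 24 h. Compound added at 100 to 6.25 µM in PBS containing 1% DMSO, then incubated 72 h. CCK8 added for 2 h at 37 °C and absorbance read at 450 nm.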

Staphylococcus aureus [11] = test: Potency index, ratio of norfloxacin MIC to compound MIC for antibacterial activity against methicillin resistant staphylococcus aureus incubated for 24 hrs by microbroth dilution method; type: functional
[12] = Cytotoxicity against human HepG2 cells assessed as cell viability at 12 uM after 72 hrs by CCK8 assay; type: cell-based; details: read-out: Activity
Staphylococcus aureus [13] = test: Induction of ROS generation in methicillin-resistant Staphylococcus aureus after 6 hrs by DCFH-DA dye based fluorometric analysis; type: functional, organism-based
In short: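 MRSA cells at 10^6 CFU/mL were exposed to increasing concentrations of compound for 6 h at 37 °C, then washed with PBS. They were loaded with 10 μM DCFH-DA for 30 min in the dark at 37 °C. DCF fluorescence was read at ex 485/em 528 nm and expressed as fold increase over untreated control cells.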

Cell membrane [14] = test: Disruption of membrane integrity in methicillin-reisitant Staphylococcus aureus assessed as increase in red fluorescence at 12 times MIC by PI-staining based fluorescence microscopy analysis
In short: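 Overnight MRSA cultures treated at 12× MIC, with 0.1% Triton X-100 as positive control and untreated cells as negative control. Cells washed once in 1× PBS and stained with 4.5 mM propidium iodide for 15 min at 37 °C. Imaged by fluorescence microscopy, 10× objective, green-light excitation.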

Calf thymus DNA [15] = test: Binding affinity to calf thymus DNA assessed as DNA intercalation by measuring hypochromic shift by UV-visible absorption spectrophotometric method; type: nucleic-acid assay; details: Bos taurus
In short: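 DNA held fixed while compound concentration was raised stepwise, in Tris-HCl buffer pH 7.4. UV-vis spectra recorded at room temperature in 1.0 cm quartz cells, monitoring the 260 nm DNA band. Binding constant came from a linear fit of A0/(A−A0) against 1/[compound]. DNA stock concentration was set by A260 (ε260 = 6600 L·mol−1·cm−1, per phosphate), with A260/A280 >1.8.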

Calf thymus DNA [16] = test: Binding affinity to calf thymus DNA assessed as DNA intercalation by neutral red dye based UV-visible spectroscopic method; type: nucleic-acid assay; details: Bos taurus
In short: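 Neutral red stock prepared in doubly distilled water and kept cool and dark. DNA stock concentration was set by A260 (ε260 = 6600 L·mol−1·cm−1, per phosphate), with A260/A280 >1.8. All solutions were in Tris-HCl pH 7.4. UV spectra were taken at room temperature in 1.0 cm quartz cells.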

Staphylococcus aureus [17] = test: Potency index, ratio of norfloxacin MIC to compound MIC for antibacterial activity against Staphylococcus aureus incubated for 24 hrs by microbroth dilution method; type: functional

Structure (SMILES) | MIC (Escherichia coli [1]) [µg/mL] | MIC (Pseudomonas aeruginosa [2]) [µg/mL] | MIC (Staphylococcus aureus [3]) [µg/mL] | MIC (Staphylococcus aureus [4]) [µg/mL] | MIC (Staphylococcus aureus [5]) [µg/mL] | MIC (Escherichia coli [6]) [µg/mL] | MIC (Klebsiella pneumoniae) [µg/mL] | MIC (Staphylococcus aureus [7]) [µg/mL] | MIC (Acinetobacter baumannii) [µg/mL] | MIC (Enterococcus faecalis) [µg/mL] | MIC (Pseudomonas aeruginosa [8]) [µg/mL] | Activity (Cell membrane [9]) | viability at 72 h, 12.5 µM [10] [%] | Ratio (Staphylococcus aureus [11]) | viability at 72 h, 12 µM [12] [%] | Activity (Staphylococcus aureus [13]) | Activity (Cell membrane [14]) | Activity (Calf thymus DNA [15]) | Activity (Calf thymus DNA [16]) | Ratio (Staphylococcus aureus [17])
O=C1c2cccc(O)c2C(=O)c2c(O)cc(Cn3ccnc3[N+](=O)[O-])cc21 | 64 (≈ 175 µM) | 64 (≈ 175 µM) | 32 (≈ 87.6 µM) | 32 (≈ 87.6 µM) | 32 (≈ 87.6 µM) | 32 (≈ 87.6 µM) | 64 (≈ 175 µM) | 32 (≈ 87.6 µM) | 64 (≈ 175 µM) | 32 (≈ 87.6 µM) | 64 (≈ 175 µM) |  |  |  |  |  |  |  |  | 
O=C1c2cccc(O)c2C(=O)c2c(O)cc(Cn3cnnn3)cc21 | 128 (≈ 397 µM) | 16 (≈ 49.6 µM) | 64 (≈ 199 µM) | 1 (≈ 3.1 µM) | 16 (≈ 49.6 µM) | 64 (≈ 199 µM) | 32 (≈ 99.3 µM) | 2 (≈ 6.21 µM) | 16 (≈ 49.6 µM) | 4 (≈ 12.4 µM) | 64 (≈ 199 µM) | Active | > 60 | 4 | > 50 | inactive | Active | Active | Active | 
O=C1c2cccc(O)c2C(=O)c2c(O)cc(Cn3cncn3)cc21 | 64 (≈ 199 µM) | 32 (≈ 99.6 µM) | 16 (≈ 49.8 µM) | 32 (≈ 99.6 µM) | 8 (≈ 24.9 µM) | 64 (≈ 199 µM) | 64 (≈ 199 µM) | 32 (≈ 99.6 µM) | 32 (≈ 99.6 µM) | 128 (≈ 398 µM) | 32 (≈ 99.6 µM) |  |  |  |  |  |  |  |  | 
CCn1cc(C(=O)O)c(=O)c2cc(F)c(N3CCNCC3)cc21 [NORFLOXACIN] | 16 (≈ 50.1 µM) | 2 (≈ 6.26 µM) | 1 (≈ 3.13 µM) | 1 (≈ 3.13 µM) | 8 (≈ 25.1 µM) | 8 (≈ 25.1 µM) | 4 (≈ 12.5 µM) | 8 (≈ 25.1 µM) | 0.5 (≈ 1.57 µM) | 32 (≈ 100 µM) | 8 (≈ 25.1 µM) |  |  |  |  |  |  |  |  | 
O=C1c2cccc(O)c2C(=O)c2c(O)cc(Cn3cnc4cc([N+](=O)[O-])ccc43)cc21 | 64 (≈ 154 µM) | 32 (≈ 77 µM) | 64 (≈ 154 µM) | 32 (≈ 77 µM) | 32 (≈ 77 µM) | 32 (≈ 77 µM) | 64 (≈ 154 µM) | 64 (≈ 154 µM) | 32 (≈ 77 µM) | 16 (≈ 38.5 µM) | 32 (≈ 77 µM) |  |  |  |  |  |  |  |  | 
O=C1c2cccc(O)c2C(=O)c2c(O)cc(CSc3nc4ccccc4[nH]3)cc21 | 64 (≈ 159 µM) | 64 (≈ 159 µM) | 128 (≈ 318 µM) | 16 (≈ 39.8 µM) | 4 (≈ 9.94 µM) | 128 (≈ 318 µM) | 64 (≈ 159 µM) | 32 (≈ 79.5 µM) | 16 (≈ 39.8 µM) | 32 (≈ 79.5 µM) | 128 (≈ 318 µM) |  |  |  |  |  |  |  |  | 
Cc1nnnn1Cc1cc(O)c2c(c1)C(=O)c1cccc(O)c1C2=O | 64 (≈ 190 µM) | 32 (≈ 95.2 µM) | 64 (≈ 190 µM) | 64 (≈ 190 µM) | 16 (≈ 47.6 µM) | 64 (≈ 190 µM) | 64 (≈ 190 µM) | 32 (≈ 95.2 µM) | 32 (≈ 95.2 µM) | 16 (≈ 47.6 µM) | 128 (≈ 381 µM) |  |  |  |  |  |  |  |  | 
Cc1ncc([N+](=O)[O-])n1Cc1cc(O)c2c(c1)C(=O)c1cccc(O)c1C2=O | 128 (≈ 337 µM) | 32 (≈ 84.4 µM) | 16 (≈ 42.2 µM) | 128 (≈ 337 µM) | 4 (≈ 10.5 µM) | 64 (≈ 169 µM) | 128 (≈ 337 µM) | 64 (≈ 169 µM) | 32 (≈ 84.4 µM) | 128 (≈ 337 µM) | 64 (≈ 169 µM) |  |  |  |  |  |  |  |  | 2
O=C1c2cccc(O)c2C(=O)c2c(O)cc(Cn3cnc4ccccc43)cc21 | 32 (≈ 86.4 µM) | 32 (≈ 86.4 µM) | 8 (≈ 21.6 µM) | 32 (≈ 86.4 µM) | 32 (≈ 86.4 µM) | 16 (≈ 43.2 µM) | 64 (≈ 173 µM) | 32 (≈ 86.4 µM) | 32 (≈ 86.4 µM) | 16 (≈ 43.2 µM) | 64 (≈ 173 µM) |  |  |  |  |  |  |  |  | 
